This note sets out measurements from ChEMBL document CHEMBL2406936, “Highly oxygenated meroterpenoids from fruiting bodies of the mushroom Tricholoma terreum” (J Nat Prod, 2013).

Holding throughout (type): functional, cell-based
Experiment [1] has as its system SW480. As to the kind of experiment: Cytotoxicity against human SW480 cells after 48 hrs by MTT assay. Put shortly:
(§1)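 Cells grown in RPMI1640 or DMEM with 10% FBS at 37 °C under 5% CO2. Adherent lines (A-549, MCF-7, SMMC-7721, SW480) were allowed 12 h to attach before dosing. Suspension HL-60 cells were seeded just before dosing at an initial 1 × 10^5 cells/mL. Compounds in DMSO at 0.0625, 0.32, 1.6, 8 and 40 μmol, in triplicate, for 48 h. MTT read-out. Cisplatin and vinorelbine were the positive controls.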
For orientation: Formazan colour is commonly taken as a measure of viable cells.

Experiment [2] relates to MCF7. As to the kind of experiment: Cytotoxicity against human MCF7 cells after 48 hrs by MTT assay. Summed up: as §1
The subject of experiment [3] is SMMC-7721. In words: Cytotoxicity against human SMMC7721 cells after 48 hrs by MTT assay. Summed up:
as §1

The test system of experiment [4] is A549. As to the kind of experiment: Cytotoxicity against human A549 cells after 48 hrs by MTT assay. Put shortly:
as §1

Experiment [5] has as its system HL-60. In words: Cytotoxicity against human HL60 cells after 48 hrs by MTT assay. Summed up:
as §1

For `COc1cc(O)c2c(c1O)C[C@]1(C)O[C@@H]1CC[C@@]1(C)O[C@@H]1C2=O`, the IC50 in experiment [1] was 14.2 µmol; in experiment [2], 16.1 µmol; in experiment [3] it was 11.3 µmol; in experiment [4] it was 4.2 µmol; in experiment [5], 4 µmol.

Regarding `COc1cc(O)c2c(c1O)C/C(C)=C\CC[C@@]1(C)O[C@@H]1C2=O`, the IC50 is above 40 µmol in experiment [1]; 24.6 µmol in experiment [2]; 24.7 µmol in experiment [3]; 16.4 µmol in experiment [4]; 5.6 µmol in experiment [5].

For the compound `COc1cc(O)c2c(c1O)C/C(C)=C\[C@@H](O)C[C@@]1(C)O[C@@H]1C2=O`, the IC50 was determined as 21.1 µmol in experiment [1]; 21 µmol in experiment [2]; 14.9 µmol in experiment [3]; 6.5 µmol in experiment [4]; 17.8 µmol in experiment [5].
